Laboratory results taken from ChEMBL document CHEMBL1139546, “Radiosynthesis and evaluation of [11C]-(+)-4-propyl-3,4,4a,5,6,10b-hexahydro-2H-naphtho[1,2-b][1,4]oxazin-9-ol as a potential radiotracer for in vivo imaging of the dopamine D2 high-affinity state with positron emission tomography” (2005).

What was measured:
Rattus norvegicus [1] = experiment: Effect on compound specific binding to rat brain upon pre-treatment with 2 mg/kg reserpine; assay type: functional
Procedure, shortened: (§1)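 Male Sprague-Dawley rats, four groups of five: reserpine (2 mg/kg sc) 24 h before tracer then AMPT (250 mg/kg ip) 1 h before; reserpine then saline; saline then AMPT; saline twice as controls. Tracer given iv via tail vein. Killed 60 min post-injection. Striatal and cerebellar %ID/g counted. Specific binding ratio = (striatum − cerebellum)/cerebellum.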

Rattus norvegicus [2] = experiment: Effect on compound specific binding to rat brain upon pre-treatment with 2 mg/kg reserpine and 250 mg/kg AMPT; assay type: functional; procedure, shortened: as §1
Rattus norvegicus [3] = experiment: Effect on compound specific binding to dopamine release in rat brain upon pre-treatment with 1 mg/kg amphetamine; assay type: functional
Procedure, shortened: (§2)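 Male Sprague-Dawley rats (230-280 g), groups of 4-5, given the challenge agent in saline (1 mL/kg, iv unless otherwise stated) 25-30 min before tail-vein [11C] tracer, 25-30 MBq (1-2 nmol) in buffered saline. A saline control group was run each time. Killed 60 min post-injection. Striatum and cerebellum counted by gamma counter. Specific binding = (%ID/g striatum − %ID/g cerebellum)/%ID/g cerebellum.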

Rattus norvegicus [4] = experiment: Effect on compound specific binding to dopamine release in rat brain upon pre-treatment with 2 mg/kg amphetamine; assay type: functional; procedure, shortened: as §2
Rattus norvegicus [5] = experiment: Effect on compound specific binding to dopamine release in rat brain upon pre-treatment with 4 mg/kg amphetamine; assay type: functional; procedure, shortened: as §2
Rattus norvegicus [6] = experiment: Effect on compound specific binding to dopamine release in rat brain upon pre-treatment with 0.1 mg/kg amphetamine; assay type: functional; procedure, shortened: as §2
Rattus norvegicus [7] = experiment: Effect on compound specific binding to dopamine release in rat brain upon pre-treatment with 0.5 mg/kg amphetamine; assay type: functional; procedure, shortened: as §2
Rattus norvegicus [8] = experiment: Effect on compound specific binding to dopamine release in rat brain upon pre-treatment with 0.25 mg/kg amphetamine; assay type: functional; procedure, shortened: as §2
[9] = Percent change in rat brain dopamine D2/sigma receptor binding after in rat brain after 1 mg/kg haloperidol treatment; assay type: functional; procedure, shortened: as §2
[10] = Percent change in rat brain dopamine D2/sigma receptor binding after in rat brain after 0.2 mg/kg haloperidol treatment; assay type: functional; procedure, shortened: as §2
[11] = biological target: D(1A) dopamine receptor (Rattus norvegicus) (UniProt P18901); settings: Brain, at 1 mg/kg
Chain of D(1A) dopamine receptor (Rattus norvegicus) (P18901 whole entry): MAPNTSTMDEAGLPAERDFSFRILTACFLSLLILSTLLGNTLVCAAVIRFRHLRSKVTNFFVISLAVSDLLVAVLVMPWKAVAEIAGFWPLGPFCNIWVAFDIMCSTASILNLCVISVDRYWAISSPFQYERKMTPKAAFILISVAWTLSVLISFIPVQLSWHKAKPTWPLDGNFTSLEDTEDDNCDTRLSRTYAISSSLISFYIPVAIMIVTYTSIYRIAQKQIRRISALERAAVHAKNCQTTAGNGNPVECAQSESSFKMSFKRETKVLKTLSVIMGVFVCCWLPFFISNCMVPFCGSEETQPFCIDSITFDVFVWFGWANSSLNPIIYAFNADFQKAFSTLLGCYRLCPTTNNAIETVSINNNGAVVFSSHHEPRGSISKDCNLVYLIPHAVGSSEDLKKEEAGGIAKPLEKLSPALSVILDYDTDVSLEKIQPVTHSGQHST

[12] = biological target: Sodium-dependent dopamine transporter (Rattus norvegicus) (UniProt P23977); settings: Brain, at 1 mg/kg
Chain of Sodium-dependent dopamine transporter (Rattus norvegicus) (P23977 whole entry): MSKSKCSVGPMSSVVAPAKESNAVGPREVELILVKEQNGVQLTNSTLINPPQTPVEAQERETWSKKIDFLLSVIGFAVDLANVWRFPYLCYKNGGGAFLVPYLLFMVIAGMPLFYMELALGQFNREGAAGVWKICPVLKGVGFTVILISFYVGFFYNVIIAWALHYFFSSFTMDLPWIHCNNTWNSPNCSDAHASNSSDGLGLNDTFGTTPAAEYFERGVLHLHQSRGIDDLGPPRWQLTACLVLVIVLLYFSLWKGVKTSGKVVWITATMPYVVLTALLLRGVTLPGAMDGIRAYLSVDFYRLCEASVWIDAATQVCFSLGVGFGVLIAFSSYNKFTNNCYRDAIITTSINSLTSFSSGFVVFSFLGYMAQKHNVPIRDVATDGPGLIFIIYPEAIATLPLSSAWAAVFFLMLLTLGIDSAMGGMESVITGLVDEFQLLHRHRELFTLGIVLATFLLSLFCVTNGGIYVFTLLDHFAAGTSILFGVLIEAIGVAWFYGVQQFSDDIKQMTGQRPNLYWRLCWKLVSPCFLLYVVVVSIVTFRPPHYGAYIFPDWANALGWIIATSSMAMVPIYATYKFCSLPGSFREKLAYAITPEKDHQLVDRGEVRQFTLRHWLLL

[13] = biological target: Sodium-dependent dopamine transporter (Rattus norvegicus) (UniProt P23977); settings: Brain, at 2 mg/kg
[14] = biological target: Sodium-dependent dopamine transporter (Rattus norvegicus) (UniProt P23977); settings: Brain, at 5 mg/kg
[15] = biological target: Tyrosine 3-monooxygenase (Rattus norvegicus) (UniProt P04177); settings: Brain, at 250 mg/kg
Chain of Tyrosine 3-monooxygenase (Rattus norvegicus) (P04177 whole entry): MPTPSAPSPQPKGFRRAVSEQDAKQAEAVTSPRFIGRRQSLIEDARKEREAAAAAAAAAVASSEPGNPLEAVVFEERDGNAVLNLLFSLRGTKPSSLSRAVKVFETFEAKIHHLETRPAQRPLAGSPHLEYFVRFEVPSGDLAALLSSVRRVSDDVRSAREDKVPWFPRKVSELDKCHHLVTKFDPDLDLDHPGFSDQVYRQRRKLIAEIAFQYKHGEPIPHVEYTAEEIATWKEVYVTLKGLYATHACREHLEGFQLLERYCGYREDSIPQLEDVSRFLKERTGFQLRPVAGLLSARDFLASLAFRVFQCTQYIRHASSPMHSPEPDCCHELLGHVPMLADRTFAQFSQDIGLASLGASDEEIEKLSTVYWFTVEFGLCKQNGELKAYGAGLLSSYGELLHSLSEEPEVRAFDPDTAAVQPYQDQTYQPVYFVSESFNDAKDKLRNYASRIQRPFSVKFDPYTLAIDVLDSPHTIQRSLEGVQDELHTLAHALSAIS

[16] = biological target: Sodium-dependent dopamine transporter (Rattus norvegicus) (UniProt P23977); settings: Brain, at 10 mg/kg
[17] = biological target: Sodium-dependent dopamine transporter (Rattus norvegicus) (UniProt P23977); settings: Brain, at 0.5 mg/kg
[18] = biological target: Sigma non-opioid intracellular receptor 1 (Rattus norvegicus) (UniProt Q9R0C9); settings: Brain, at 1 mg/kg
Chain of Sigma non-opioid intracellular receptor 1 (Rattus norvegicus) (Q9R0C9 whole entry): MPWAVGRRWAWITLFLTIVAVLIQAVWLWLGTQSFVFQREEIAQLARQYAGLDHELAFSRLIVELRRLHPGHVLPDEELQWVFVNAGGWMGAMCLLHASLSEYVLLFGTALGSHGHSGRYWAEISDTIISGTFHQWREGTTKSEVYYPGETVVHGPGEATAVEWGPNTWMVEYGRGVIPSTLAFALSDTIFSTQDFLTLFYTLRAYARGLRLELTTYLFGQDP

[19] = biological target: T1, Alpha-2A adrenergic receptor (Rattus norvegicus) (UniProt P22909); settings: Brain, at 2 mg/kg
T1 sequence (whole entry): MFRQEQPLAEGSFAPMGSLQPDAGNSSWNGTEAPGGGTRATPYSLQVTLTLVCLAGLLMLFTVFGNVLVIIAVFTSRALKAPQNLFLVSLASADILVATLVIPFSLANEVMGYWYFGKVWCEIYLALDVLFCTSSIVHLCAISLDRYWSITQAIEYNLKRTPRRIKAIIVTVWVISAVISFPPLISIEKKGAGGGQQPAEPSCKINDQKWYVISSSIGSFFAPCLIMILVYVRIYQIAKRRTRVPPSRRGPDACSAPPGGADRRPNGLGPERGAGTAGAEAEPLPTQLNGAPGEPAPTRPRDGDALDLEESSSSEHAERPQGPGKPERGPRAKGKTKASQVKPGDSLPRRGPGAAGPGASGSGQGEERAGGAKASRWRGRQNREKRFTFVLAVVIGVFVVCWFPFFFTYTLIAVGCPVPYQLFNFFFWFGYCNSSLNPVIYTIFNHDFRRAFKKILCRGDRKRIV

[20] = biological target: T2, Dopamine receptor D2 and D3 (Rattus norvegicus) (UniProt P19020+P61169); settings: Brain, at 1 mg/kg
T2 sequence (P19020 whole entry, looked up): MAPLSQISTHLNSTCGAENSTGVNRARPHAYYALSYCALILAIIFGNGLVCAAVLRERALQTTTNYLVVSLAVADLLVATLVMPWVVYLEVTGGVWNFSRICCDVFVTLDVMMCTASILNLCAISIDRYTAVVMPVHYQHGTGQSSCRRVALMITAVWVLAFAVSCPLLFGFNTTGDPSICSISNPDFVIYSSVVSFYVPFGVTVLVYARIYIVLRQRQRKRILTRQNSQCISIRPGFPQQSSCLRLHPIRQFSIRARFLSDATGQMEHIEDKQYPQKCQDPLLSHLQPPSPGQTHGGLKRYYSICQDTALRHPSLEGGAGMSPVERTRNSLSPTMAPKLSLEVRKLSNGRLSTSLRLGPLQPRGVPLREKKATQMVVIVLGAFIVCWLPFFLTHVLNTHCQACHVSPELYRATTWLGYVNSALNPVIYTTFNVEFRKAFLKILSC
T2 sequence (P61169 whole entry, looked up): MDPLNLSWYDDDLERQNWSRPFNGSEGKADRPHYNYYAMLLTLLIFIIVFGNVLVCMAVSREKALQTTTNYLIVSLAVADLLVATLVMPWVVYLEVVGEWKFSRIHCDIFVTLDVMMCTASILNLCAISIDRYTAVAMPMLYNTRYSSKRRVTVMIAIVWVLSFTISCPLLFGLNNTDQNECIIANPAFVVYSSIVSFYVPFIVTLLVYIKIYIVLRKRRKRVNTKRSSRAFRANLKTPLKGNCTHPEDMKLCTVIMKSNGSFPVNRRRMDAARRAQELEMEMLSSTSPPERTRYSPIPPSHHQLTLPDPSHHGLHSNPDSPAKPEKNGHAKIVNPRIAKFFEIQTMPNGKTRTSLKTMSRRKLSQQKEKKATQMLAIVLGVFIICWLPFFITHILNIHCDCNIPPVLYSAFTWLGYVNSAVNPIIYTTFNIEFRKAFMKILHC

[21] = biological target: Adrenergic receptor alpha-2 (Rattus norvegicus) (UniProt P22086+P19328+P22909); settings: Brain, at 1 mg/kg
Chain of Adrenergic receptor alpha-2 (Rattus norvegicus) (P19328 whole entry, looked up, one chain of several): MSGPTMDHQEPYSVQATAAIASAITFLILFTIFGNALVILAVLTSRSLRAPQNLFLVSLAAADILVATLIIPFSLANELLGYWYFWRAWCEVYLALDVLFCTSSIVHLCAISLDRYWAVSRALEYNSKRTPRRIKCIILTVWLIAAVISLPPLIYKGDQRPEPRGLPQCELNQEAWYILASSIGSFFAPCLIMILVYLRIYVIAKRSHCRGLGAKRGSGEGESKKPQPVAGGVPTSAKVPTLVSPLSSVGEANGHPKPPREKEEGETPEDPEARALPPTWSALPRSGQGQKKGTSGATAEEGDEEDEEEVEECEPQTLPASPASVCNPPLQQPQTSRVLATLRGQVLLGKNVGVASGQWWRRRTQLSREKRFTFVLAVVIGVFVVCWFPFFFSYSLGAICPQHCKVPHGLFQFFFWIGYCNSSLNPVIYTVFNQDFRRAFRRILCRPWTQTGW
Chain of Adrenergic receptor alpha-2 (Rattus norvegicus) (P22086 whole entry, looked up, one chain of several): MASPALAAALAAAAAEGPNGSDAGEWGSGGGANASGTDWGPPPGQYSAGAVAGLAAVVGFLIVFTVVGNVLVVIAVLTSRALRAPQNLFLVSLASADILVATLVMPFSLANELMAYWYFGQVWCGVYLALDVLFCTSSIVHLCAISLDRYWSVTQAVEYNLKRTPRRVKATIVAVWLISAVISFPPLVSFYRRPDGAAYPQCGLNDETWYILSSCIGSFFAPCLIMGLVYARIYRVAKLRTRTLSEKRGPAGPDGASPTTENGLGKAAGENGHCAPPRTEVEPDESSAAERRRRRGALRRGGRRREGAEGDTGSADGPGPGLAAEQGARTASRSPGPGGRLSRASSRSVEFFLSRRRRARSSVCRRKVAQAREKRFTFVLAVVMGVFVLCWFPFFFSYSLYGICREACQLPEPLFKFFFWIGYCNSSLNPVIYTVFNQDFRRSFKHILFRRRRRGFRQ

[22] = biological target: T1, Alpha-2A adrenergic receptor (Rattus norvegicus); settings: Brain, at 0.1 mg/kg
[23] = biological target: T2, Dopamine receptor D2 and D3 (Rattus norvegicus); settings: Brain, at 0.2 mg/kg
[24] = biological target: T2, Dopamine receptor D2 and D3 (Rattus norvegicus); settings: Brain, at 0.04 mg/kg
[25] = biological target: T3, 5-hydroxytryptamine receptor 1A (Rattus norvegicus) (UniProt P19327); settings: Brain, at 1 mg/kg
T3 sequence (whole entry): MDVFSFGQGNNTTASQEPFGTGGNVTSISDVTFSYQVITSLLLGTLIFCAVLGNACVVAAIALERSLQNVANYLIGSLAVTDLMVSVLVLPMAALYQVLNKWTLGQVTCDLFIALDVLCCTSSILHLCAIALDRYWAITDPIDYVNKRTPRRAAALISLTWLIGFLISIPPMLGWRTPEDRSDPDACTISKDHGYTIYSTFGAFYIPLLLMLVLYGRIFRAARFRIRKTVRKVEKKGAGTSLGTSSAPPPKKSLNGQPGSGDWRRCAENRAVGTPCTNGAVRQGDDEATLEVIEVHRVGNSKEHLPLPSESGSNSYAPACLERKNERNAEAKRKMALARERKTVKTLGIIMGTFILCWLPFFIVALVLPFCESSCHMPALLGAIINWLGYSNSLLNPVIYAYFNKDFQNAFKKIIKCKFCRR

[26] = biological target: T2, Dopamine receptor D2 and D3 (Rattus norvegicus); settings: Brain, at 0.01 mg/kg

With `CCCN1CCO[C@@H]2c3cc(O)ccc3CC[C@H]21` [NAXAGOLIDE] the Change (Rattus norvegicus [1]) was 30%, the Change (Rattus norvegicus [2]) was 34% and the Change (Rattus norvegicus [3]) was -17%. For the same compound, the Change (Rattus norvegicus [4]) was -30%, the Change (Rattus norvegicus [5]) was -38% and the Change (Rattus norvegicus [6]) was -2%. It also gave a Change (Rattus norvegicus [7]) of -19%, a Change (Rattus norvegicus [8]) of -1% and a Change [9] of -95%. It also gave a Change [10] of -91%, a Change [11] of 11% and a Change [12] of -42%. For the same compound, the Change [13] was -57%, the Change [14] was -57% and the Change [15] was 31%. It also gave a Change [16] of -73%, a Change [17] of -43% and a Change [18] of 22%. The Change [19] was 13%, the Change [20] was -93% and the Change [21] was 30%. For the same compound, the Change [22] was 10%, the Change [23] was -80% and the Change [24] was -39%. For the same compound, the Change [25] was -14% and the Change [26] was -22%.
